In test [1] the test system is MCF7. The test is described as follows: Cytotoxicity against human MCF7 cells after 24 hrs by MTT assay. Format: functional, cell-based. The note with it: MCF7, 24 h. The essentials: (§1)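 In vitro antiproliferative screen by MTT assay against human MCF-7 breast, HeLa cervical, A549 lung adenocarcinoma and HepG-2 hepatoma cells. Output is the IC50.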
The test system of test [2] is HepG2. In words: Cytotoxicity against human HepG2 cells after 24 hrs by MTT assay. The test is classed as functional, cell-based. The conditions noted are these: HepG2, 24 h. The essentials:
as §1

In test [3] the test system is MCF7. The test is described as follows: Cell cycle arrest in human MCF7 cells assessed as accumulation at S phase at 0.6 uM after 12 hrs by propidium iodide staining based flow cytometric method (reference value: 27.63 to 32.34%). The test is classed as functional.
Test [4] concerns MCF7. The test is described as follows: Cell cycle arrest in human MCF7 cells assessed as accumulation at G1 phase at 0.6 uM after 4 hrs by propidium iodide staining based flow cytometric method (reference value: 60.19 to 60.87%). Format: functional.
Test [5] has as its system MCF7. The test is described as follows: Cell cycle arrest in human MCF7 cells assessed as accumulation at G1 phase at 0.6 uM after 8 hrs by propidium iodide staining based flow cytometric method (reference value: 60.19 to 60.87%). Format: functional.
Test [6] relates to MCF7. In words: Induction of apoptosis in human MCF7 cells assessed as late apoptotic cells at 2 uM after 24 hrs by Annexin-V-FITC/propidium iodide staining based flow cytometric method (reference value: 2 to 3.7%). The test is classed as functional.
Test [7] has as its system MCF7. The test is described as follows: Induction of apoptosis in human MCF7 cells assessed as early apoptotic cells at 8 uM after 24 hrs by Annexin-V-FITC/propidium iodide staining based flow cytometric method (reference value: 2.36 to 2.86%). Format: functional.
In test [8] the test system is MCF7. In words: Induction of apoptosis in human MCF7 cells assessed as necrotic cells at 8 uM after 24 hrs by Annexin-V-FITC/propidium iodide staining based flow cytometric method (reference value: 2.35 to 2.49%). The test is classed as functional.
Test [9] has as its system MCF7. The test is described as follows: Induction of apoptosis in human MCF7 cells assessed as late apoptotic cells at 12 uM after 24 hrs by Annexin-V-FITC/propidium iodide staining based flow cytometric method (reference value: 2 to 3.7%). Format: functional.
In test [10] the test system is MCF7. The test is described as follows: Down regulation of cyclin B1 expression in human MCF7 cells at 0.5 to 2 uM after 24 hrs by Western blot analysis. Format: functional, cell-based.
In test [11] the test system is MCF7. In words: Down regulation of cyclin D1 expression in human MCF7 cells at 0.5 to 2 uM after 24 hrs by Western blot analysis. The test is classed as functional, cell-based.

pIC50: −log10 of the molar value. The source made the active and inactive calls. The rule behind the calls is not given here.

Regarding `COc1cc([C@@H]2c3cc4c(cc3[C@H](OC(=O)CN3CCN(c5ccc(Cl)c(Cl)c5)CC3)[C@H]3COC(=O)[C@H]23)OCO4)cc(OC)c1OC`, the pIC50 is 5.56 in [1] and 5.10 in [2]. For the same compound, the Activity is listed as 4.21 - 20.78% in test [3]; 46.58% in test [4]; 29.54% in test [5]; 6.11% in test [6]; 14.7% in test [7]; 3.45% in [8]. Also, the Activity in test [9] was found to be 20.4%. The outcome in [10] and in test [11] was Active.
